# OXTR potentiator – potentiates the human oxytocin receptor response | P30559 | CHO-OTR cells, Fluo-8 calcium fluorescence, potentiator mode; 0% = oxytocin EC15, 100% = EC100 | activation, % at 3 µM | 0.061% of 320,000 active | AID 2445;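 active = activation above that plate's cutoff, the mean activation of tested compounds plus 3 SD, cut at about 6.6% in these data, passing the limit was not always enough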;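 note: 100% uses oxytocin at 75 nM as the full agonist control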
#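 Measured by – Fluo-8 calcium dye fluorescence · Test system – human OTR in CHO cells · Dosing – one concentration, 3.0 µM compound · Controls – EC15 oxytocin alone as 0%, 75 nM oxytocin as 100% · Evaluation – normalized max/min fluorescence ratio, % activation · Timing – 6 min pre-incubation, 100 s read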
# OXTR ag – agonists of human oxytocin receptor | P30559 | activation, % at 3 µM | CHO-OTR cells, Fluo-8 calcium fluorescence; normalized: DMSO 0%, oxytocin 100% | 0.32% of 320,000 active;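 active = activation above the mean of all tested compounds plus 3 SD, cutoff set per screening run, cut at about 20% in these data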;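 note: peak over basal fluorescence ratio from a 100 s FLIPR kinetic read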
# TAAR1 antagonist – human TAAR1 antagonism. 1.5% of 360,000 active. CHO RD-HGA16 TAAR1, Fluo-8 calcium fluorescence, antagonist. Q96RJ0. inhibition, % at 3 µM. AID 624466;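 active = inhibition above a per-plate cutoff, the mean inhibition of test compounds on that plate plus 3 SD, cut at about 49% in these data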;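 note: 0% = DMSO plus EC80 beta-PEA response and 100% = DMSO alone without agonist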
#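 Assay system: RD-HGA16 CHO cells with stable hTAAR1 and Gα16 / Reagent: EC80 β-phenethylamine stimulus / Doses: 3 µM, single point / Timing: dye loading 75 min at 37 °C, then 30 min room temperature / Measured by: Fluo-8 intracellular calcium dye fluorescence, real-time kinetic reads / Controls: vehicle wells and EC80 agonist wells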
# V1aR counter – activates human V1a receptor in oxytocin agonist counter-screen | P37288 | CHO-V1R cells, Fluo-8 calcium fluorescence, agonist mode; 0% DMSO, 100% 3 nM vasopressin | activation, % at 3 µM | 0.25% of 320,000 active;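 active = activation above the mean activation of all tested compounds plus 3 SD, per screening run, cut at about 20% in these data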;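 note: signal is peak over basal fluorescence ratio across a 100 second FLIPR read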
# Target sequence (P37288 whole entry, looked up): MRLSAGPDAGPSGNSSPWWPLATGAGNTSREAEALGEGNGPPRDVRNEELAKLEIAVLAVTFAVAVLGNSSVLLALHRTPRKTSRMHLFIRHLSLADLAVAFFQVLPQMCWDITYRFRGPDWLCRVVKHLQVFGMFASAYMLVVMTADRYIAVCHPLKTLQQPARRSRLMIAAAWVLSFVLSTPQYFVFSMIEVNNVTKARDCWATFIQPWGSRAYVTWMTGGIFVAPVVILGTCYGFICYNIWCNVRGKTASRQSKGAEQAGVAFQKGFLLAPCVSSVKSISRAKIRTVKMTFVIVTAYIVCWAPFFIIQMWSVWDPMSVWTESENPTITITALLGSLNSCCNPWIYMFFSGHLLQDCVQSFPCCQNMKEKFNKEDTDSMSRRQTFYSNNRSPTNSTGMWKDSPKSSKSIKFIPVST
# TAAR1 agonist – human TAAR1 agonism | Q96RJ0 | CHO RD-HGA16 TAAR1, Fluo-8 calcium fluorescence; vehicle wells 0%, saturating PEA agonist 100% | activation, % at 3 µM | 0.99% of 360,000 active;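 active = activation above the mean activation of all test compounds in the run plus 3 SD, cut at about 38% in these data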
#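 Benchmarks: low control DMSO, high control PEA (EC100); System: CHO RD-HGA16 cells carrying human TAAR1 plus Gα16; Detection: Fluo-8 fluorescence, 5 s baseline then 140 s kinetic read; Schedule: 17-24 h plating, Fluo-8 75 min 37 °C, 30 min RT; Read-out basis: % activation from peak over basal fluorescence ratio, DMSO-to-PEA scaled.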
# TAAR1 ag confirm – confirmation of human TAAR1 agonists; shares compounds with TAAR1 agonist; CHO RD-HGA16 TAAR1, Fluo-8 calcium fluorescence; scaled: DMSO 0%, maximal phenethylamine 100%; activation, % at 3 µM; 82% of 2,400 active;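 active = activation above a cutoff set at the run's mean compound activation plus 3 SD, cut at about 39% in these data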
# Ga16 ag counter – counter-screen for TAAR1 agonists: nonselective agonists in parental cells. shares compounds with TAAR1 agonist. CHO-Ga16 parental, Fluo-8 calcium fluorescence; normalized to maximal ATP response, DMSO zero. activation, % at 3 µM. 50% of 2,400 active;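 active = activation above the run cutoff, the mean activation over all tested wells plus 3 SD, cut at about 12% in these data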;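 note: 0% = DMSO wells and 100% = maximal ATP response on the peak over basal ratio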
# TAAR1 desens – human TAAR1 agonist that also desensitizes the receptor. shares compounds with TAAR1 agonist. CHO RD-HGA16 hTAAR1, Fluo-8 calcium, beta-PEA response inhibition. 46% of 2,400 active. AID 651951. inhibition, % at 3 µM;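 active = inhibition above the run cutoff, the mean inhibition of all test compounds plus 3 SD, cut at about 49% in these data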;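 note: beta-PEA stimulus applied at its EC80; loss of beta-PEA calcium signal after compound pretreatment read as receptor desensitization; 0% = DMSO with beta-PEA at EC80 and 100% = DMSO alone without agonist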
# Ga16 antag count – counter-screen for TAAR1 agonists: nonselective Ga16 antagonists; shares compounds with TAAR1 agonist; CHO-Ga16 ATP-induced calcium, Fluo-8 fluorescence; inhibition, % at 3 µM; 39% of 2,400 active;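 active = inhibition above the plate's mean compound inhibition plus 3 SD, computed per plate, cut at about 22% in these data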;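 note: 0% = EC80 ATP with DMSO and 100% = DMSO wells without ATP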
# The depositor's hits bear a star; . = no result shown. Most compounds without a hit are left out; they make up all but 2.3% or so of the library.
SMILES,OXTR potentiator,OXTR ag,TAAR1 antagonist,V1aR counter,TAAR1 agonist,TAAR1 ag confirm,Ga16 ag counter,TAAR1 desens,Ga16 antag count
Cn1c(C(=O)OCC(=O)NCCc2ccccc2)cc2sccc21,-7,3,48,1,98*,10,1,4,1
O=C(CSc1nnc(-c2ccc(Br)cc2)o1)Nc1cccc(C(=O)O)c1,1,0,-11,1,0,.,.,.,.
O=S(=O)(NCCc1ccccc1)c1ccc(F)cc1,4,-2,64*,0,73*,86*,-1,80*,10
O=c1oc2ccccc2c(NCCc2ccccc2)c1[N+](=O)[O-],-8,4,17,6,63*,70*,10,13,6
CCN1CCN(CCNC(=O)c2ccc(/C=C3/Sc4ccccc4N(Cc4ccccc4C)C3=O)cc2)CC1,.,.,32,.,60*,72*,46*,65*,56*
O=C(C(=O)N1CCN(C(=O)C2CCCC2)CC1)c1cccc(C(F)(F)F)c1,.,.,-19,.,0,.,.,.,.
COc1ccc(/C=N/n2cncn2)cc1Cn1cc([N+](=O)[O-])cn1,-5,0,1,-1,0,.,.,.,.
CN(C)c1ccc2c3c(cccc13)C(=O)N(c1ccccc1)C2=O,-17,2,.,5,.,.,.,.,.
Cc1ccc(CCN2CC(C(=O)NCCCN3CCC(C)CC3)CC2=O)cc1 (centres undefined),-6,0,-5,0,0,.,.,.,.
COc1cc2c(cc1OC)C(c1ccc(Br)cc1)NC(=O)C2 (centres undefined),.,.,-8,.,1,.,.,.,.
CC1=C(C(=O)N2CCOCC2)CC(CC(=O)NC2CC2)C(=O)N1Cc1ccc(F)cc1 (centres undefined),.,.,2,.,0,.,.,.,.
COc1ccc(N(CC(=O)N2CCOCC2)S(C)(=O)=O)cc1Cl,1,1,5,1,-1,.,.,.,.
COC(=O)[C@@]1(Sc2ccc(C)cc2)CC(=O)N(C(=O)C2CC2)[C@@H]1c1ccccc1,.,.,9,.,-1,.,.,.,.
CC(C)CC1=NN2C(=N)/C(=C\c3coc4ccccc4c3=O)C(=O)N=C2S1,.,.,104*,.,355*,149*,131*,82*,80*
COc1cccc2sc3cc(NCCCN4CCOCC4)ccc3c(=O)c12,-3,0,10,0,7,.,.,.,.
CN1C(=O)/C(=C/c2cn(CC(=O)NCc3ccco3)c3ccccc23)NC1=S,-13,0,-9,-1,4,.,.,.,.
O=C(Nc1ccccc1)Nc1nccs1,-4,1,18,6,47*,85*,3,49*,7
C/C(=N\N=C1\NC(=O)CS1)c1cccs1,1,0,-29,2,2,.,.,.,.
Cc1cccc(NC(=O)CSc2nnc(-c3cc(C)n(-c4ccccc4)c3C)o2)c1C,-10,0,8,1,-2,.,.,.,.
FC(F)(F)c1cc(CCN2CCNC[C@@H]2CC2CCCCC2)cc(C(F)(F)F)c1,8,10,43,12,61*,52*,60*,27,68*
Cc1c(Cl)cccc1NC(=S)N1CCc2ccccc2C1,-13,-2,43,0,74*,69*,0,30,7
Cc1ccc(NC(=O)N2CCc3ccccc3C2)cc1,-1,-2,8,-1,68*,43*,1,5,1
N#Cc1ccc(S(=O)(=O)N2CCCCC2c2cc(C(=O)NCc3cccnc3)no2)cc1 (centres undefined),.,.,-2,.,0,.,.,.,.
Cc1cc(=O)[nH]c(SCC(=O)N2CCCC(C)C2)n1 (centres undefined),-11,8,-10,-1,75*,39*,1,-8,2
Cc1ccccc1OCC(=O)NNC(=S)NC(=O)c1ccco1,6,11,14,3,65*,29,23*,12,20
SMILES,OXTR potentiator,OXTR ag,TAAR1 antagonist,V1aR counter,TAAR1 agonist,TAAR1 ag confirm,Ga16 ag counter,TAAR1 desens,Ga16 antag count
Clc1ccc(Cn2ncc3c(N4CCCC4)ncnc32)cc1,-13,0,10,3,13,.,.,.,.
COc1ccc(CC(=O)NC(=S)Nc2ccc(S(N)(=O)=O)cc2)cc1,-13,25*,28,24*,81*,88*,40*,47,28*
COc1ccc(S(=O)(=O)N2CCCCCC2)cc1NC(=O)c1c2c(nc3ccccc13)CCN(Cc1ccccc1)C2,-2,1,47,3,14,.,.,.,.
Cc1cc(-c2csc(N)n2)c(C)n1CCc1ccccc1,-15,-1,37,0,78*,102*,11,89*,-3
CCOC(=O)c1ccc(NC(=O)COc2ccccc2CNCCc2ccccc2)cc1,-17,13,36,7,81*,111*,23*,85*,27*
NNC(=O)c1[nH]c2ccc([N+](=O)[O-])cc2c1-c1ccccc1,-19,4,-18,1,0,.,.,.,.
COc1ccc(-c2c(C)n([O-])c3c([n+]2=O)CCCC3)cc1OC,-9,0,.,0,.,.,.,.,.
CCCOc1ccc(NC(=O)CC2C(=O)N(CC)C(=S)N2CCCN2CCN(Cc3ccccc3)CC2)cc1 (centres undefined),-28,9,18,7,21,.,.,.,.
COc1cc2nc(Nc3ccc(F)cc3)nc(N)c2cc1OC,-5,-2,33,3,59*,54*,4,41,14
COc1ccc(CCNS(=O)(=O)CCNC(=O)c2ccc3c(c2)OCO3)cc1OC,-5,-2,-20,-1,0,.,.,.,.

# Screens from PubChem BioAssay.
